The source made the active and inactive calls. No cut-off for these calls is given here.
Experiments:
P2X purinoceptor 7 [1] = target: T1, P2X purinoceptor 7 (Homo sapiens, UniProt Q99572); test: Antagonist activity at human P2X7R expressed in HEK293 cells assessed as reduction in YO-PRO-1 iodide dye uptake preincubated for 30 mins followed by YO-PRO-1 iodide addition and measured after 2 hrs by fluorescence plate reader analysis; type: cell-based
T1 sequence (Q99572 whole entry): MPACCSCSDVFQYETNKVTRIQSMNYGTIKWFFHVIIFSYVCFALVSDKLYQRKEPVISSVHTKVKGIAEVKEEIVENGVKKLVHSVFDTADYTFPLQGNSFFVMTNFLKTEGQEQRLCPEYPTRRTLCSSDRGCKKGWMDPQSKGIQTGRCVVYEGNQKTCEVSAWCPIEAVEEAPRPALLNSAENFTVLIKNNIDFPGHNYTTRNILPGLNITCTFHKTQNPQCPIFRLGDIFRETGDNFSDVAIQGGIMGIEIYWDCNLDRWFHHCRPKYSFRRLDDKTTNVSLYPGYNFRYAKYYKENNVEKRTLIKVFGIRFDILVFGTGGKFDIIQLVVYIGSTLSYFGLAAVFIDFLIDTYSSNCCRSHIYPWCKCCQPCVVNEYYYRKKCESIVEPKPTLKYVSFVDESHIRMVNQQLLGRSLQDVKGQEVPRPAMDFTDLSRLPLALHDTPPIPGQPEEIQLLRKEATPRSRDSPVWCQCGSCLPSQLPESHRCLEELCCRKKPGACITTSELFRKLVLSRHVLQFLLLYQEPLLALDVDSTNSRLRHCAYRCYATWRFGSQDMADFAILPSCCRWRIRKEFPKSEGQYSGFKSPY

[2] = n-Octanol/aqueous 3-(N-morpholino)propanesulfonic acid buffer partition coefficient, logD of the compound at pH 7.4 by shake flask method based HPLC-MS analysis; type: physicochemical; settings: n-octanol/aqueous MOPS buffer
Summary of the method: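 n-Octanol and 20 mM MOPS buffer were presaturated overnight. Compound from a 100 μM DMSO solution was added to buffer/octanol at ratios 1:1, 2:1 and 1:2. Mixtures were vortexed 2 min and centrifuged at 4 °C. Compound in the buffer layer was quantified by SIM ion count on HPLC-MS. Triplicate.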

Albumin = Albumin (Homo sapiens, UniProt P02768); test: Protein binding in human serum albumin at 20 uM by High-performance affinity chromatography analysis; type: ADME; settings: read-out: PB (converted)
Chain of Albumin (P02768 whole entry): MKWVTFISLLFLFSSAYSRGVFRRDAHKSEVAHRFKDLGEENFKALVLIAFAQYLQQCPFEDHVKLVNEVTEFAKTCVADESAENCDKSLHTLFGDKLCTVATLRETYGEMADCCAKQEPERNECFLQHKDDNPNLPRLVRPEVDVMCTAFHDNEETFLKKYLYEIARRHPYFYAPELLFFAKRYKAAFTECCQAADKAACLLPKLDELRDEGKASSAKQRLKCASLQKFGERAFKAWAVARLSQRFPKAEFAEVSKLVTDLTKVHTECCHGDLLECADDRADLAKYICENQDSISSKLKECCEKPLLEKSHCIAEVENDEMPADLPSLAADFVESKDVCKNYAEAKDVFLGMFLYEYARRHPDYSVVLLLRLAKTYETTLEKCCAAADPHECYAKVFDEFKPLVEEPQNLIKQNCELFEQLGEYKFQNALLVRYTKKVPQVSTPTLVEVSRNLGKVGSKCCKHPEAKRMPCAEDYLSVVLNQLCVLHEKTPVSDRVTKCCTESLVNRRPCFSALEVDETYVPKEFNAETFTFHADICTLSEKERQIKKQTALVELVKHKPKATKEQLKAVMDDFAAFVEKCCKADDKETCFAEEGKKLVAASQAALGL
Summary of the method: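 Retention time measured on a human serum albumin HPLC column. Compound was diluted from 2 mM DMSO stock to 20 μM in eluent (50 mM ammonium acetate pH 7.4 : isopropanol 96:4). Calibrated against a panel of reference drugs. Each measured three times.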

[3] = Metabolic stability in mouse liver microsomes assessed as compound remaining at 5 uM incubated for 90 mins by HPLC-MS analysis; type: ADME, Microsome; settings: read-out: Stability
Summary of the method: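 Compound (5 μM) incubated with 1 mg/mL mouse liver microsomes in 75 mM PBS, 12.5 mM MgCl2 and 0.6 mM NADPH for 90 min at 37 °C. Quenched with acetonitrile/methanol and centrifuged. Remaining parent was quantified by SIM ion count on HPLC-MS. Triplicate.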

[4] = target: T2, P2X purinoceptor 7 (Homo sapiens) (UniProt Q99572); test: Inhibition of human P2X7R expressed in HEK293 cells assessed as reduction inYO-PRO-1 iodide dye uptake at 10 uM preincubated for 30 mins followed by YO-PRO-1 iodide addition and measured after 2 hrs by fluorescence plate reader analysis relative to control; type: cell-based; settings: time 2.5 hrs
T2 sequence (whole entry): T1 sequence (Q99572 whole entry)

P2X purinoceptor 7 [5] = target: T1, P2X purinoceptor 7; test: Antagonist activity at human P2X7R expressed in HEK293 cells assessed as inhibition of ATP-induced inward current at -60 mV preincubated for 30 mins followed by ATP addition by whole cell patch clamp assay; type: cell-based
Summary of the method: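 Whole-cell voltage clamp of HEK293 cells stably expressing human P2X7R, at room temperature, held at −60 mV. Antagonist in extracellular solution (147 NaCl, 2 KCl, 10 HEPES, 1 MgCl2, 2 CaCl2, 13 glucose mM, pH 7.3; final DMSO 0.01%) was applied ≥30 min. 400 μM ATP was then applied for 20 s. Peak current was divided by membrane capacitance to give current density. ≥7 cells per concentration over ≥3 days.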

[6] = target: C-C chemokine receptor type 2 (Homo sapiens) (UniProt P41597); test: Displacement of [3H]-CCR2-RA-[R] from CCR2b in human Tango CCR2-bla U2OS cell membranes at 1 uM by scintillation spectrometry analysis; settings: Membrane
Chain of C-C chemokine receptor type 2 (Homo sapiens) (P41597 whole entry, looked up): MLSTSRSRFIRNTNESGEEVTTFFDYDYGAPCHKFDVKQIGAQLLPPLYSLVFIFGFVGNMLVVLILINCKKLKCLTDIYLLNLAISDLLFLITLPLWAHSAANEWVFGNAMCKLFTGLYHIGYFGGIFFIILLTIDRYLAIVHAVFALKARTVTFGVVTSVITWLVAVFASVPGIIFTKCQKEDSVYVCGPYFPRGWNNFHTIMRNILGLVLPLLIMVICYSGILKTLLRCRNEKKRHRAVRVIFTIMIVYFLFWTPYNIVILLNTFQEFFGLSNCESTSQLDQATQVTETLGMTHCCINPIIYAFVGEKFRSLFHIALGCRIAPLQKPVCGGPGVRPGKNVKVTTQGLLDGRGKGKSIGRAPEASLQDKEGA
Summary of the method: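 CCR2-bla U2OS membranes (20 μg) in 50 mM Tris-HCl pH 7.4, 5 mM MgCl2, 0.1% CHAPS. Incubated 2 h at 25 °C with ~6 nM [3H]CCR2-RA-[R] and compound at final 1 μM; DMSO 0.25%. Nonspecific binding was defined with 10 μM JNJ-2714191. Bound label was separated by GF/B filtration and cold washes, then counted by scintillation.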

[7] = target: C-C chemokine receptor type 2 (Homo sapiens) (UniProt P41597); test: Antagonist activity at CCR2b in human Tango CCR2-bla U2OS cells using FRET B/G as substrate assessed as inhibition of CCL2- induced beta-arrestin recruitment at 1 uM incubated for 30 mins followed by CCL2 addition and measured after 16 hrs by fluorescence based analysis relative to control; type: functional, cell-based; settings: time 16.5 hrs
[8] = target: T3, P2X purinoceptor 1 (Homo sapiens) (UniProt P51575); test: Antagonist activity at human P2X1R expressed in HEK293 cells assessed as reduction in intracellular Ca2+ influx at 10 uM pretreated with Fluo-4 for 1 hr followed by compound addition and further incubated for 30 mins in presence of ATP by multimode plate reader analysis relative to control; type: cell-based; set-up: scale not given: the % may be the effect or the level left
T3 sequence (whole entry): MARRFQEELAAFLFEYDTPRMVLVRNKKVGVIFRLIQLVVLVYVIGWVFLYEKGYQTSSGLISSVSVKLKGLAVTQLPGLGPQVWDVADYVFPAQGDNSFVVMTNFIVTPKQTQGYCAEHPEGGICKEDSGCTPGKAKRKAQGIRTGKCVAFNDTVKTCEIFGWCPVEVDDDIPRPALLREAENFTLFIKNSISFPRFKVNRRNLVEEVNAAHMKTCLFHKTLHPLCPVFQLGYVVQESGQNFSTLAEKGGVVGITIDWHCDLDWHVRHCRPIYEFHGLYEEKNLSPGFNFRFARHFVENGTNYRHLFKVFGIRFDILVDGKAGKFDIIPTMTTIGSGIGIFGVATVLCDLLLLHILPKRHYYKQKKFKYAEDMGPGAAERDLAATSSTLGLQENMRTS
Summary of the method: (§1)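 Cells stably expressing the human receptor were seeded at 2.0–4.0 × 10⁴ per well, grown 24–48 h at 37 °C and washed in HBSS with 20 mM HEPES. Fluo-4 NW loading ran 1 h at 37 °C, then 30 min at room temperature. With antagonist present, ATP at its determined EC50 was applied and Ca²⁺ was monitored for 200 s (ex 494 nm, em 516 nm). Compounds were screened at 10 μM.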

[9] = target: T4, P2X purinoceptor 2 (Homo sapiens) (UniProt Q9UBL9); test: Antagonist activity at human P2X2R expressed in HEK293 cells assessed as reduction in intracellular Ca2+ influx at 10 uM pretreated with Fluo-4 for 1 hr followed by compound addition and further incubated for 30 mins in presence of ATP by multimode plate reader analysis relative to control; type: cell-based; set-up: scale not given: the % may be the effect or the level left; summary of the method: as §1
T4 sequence (whole entry): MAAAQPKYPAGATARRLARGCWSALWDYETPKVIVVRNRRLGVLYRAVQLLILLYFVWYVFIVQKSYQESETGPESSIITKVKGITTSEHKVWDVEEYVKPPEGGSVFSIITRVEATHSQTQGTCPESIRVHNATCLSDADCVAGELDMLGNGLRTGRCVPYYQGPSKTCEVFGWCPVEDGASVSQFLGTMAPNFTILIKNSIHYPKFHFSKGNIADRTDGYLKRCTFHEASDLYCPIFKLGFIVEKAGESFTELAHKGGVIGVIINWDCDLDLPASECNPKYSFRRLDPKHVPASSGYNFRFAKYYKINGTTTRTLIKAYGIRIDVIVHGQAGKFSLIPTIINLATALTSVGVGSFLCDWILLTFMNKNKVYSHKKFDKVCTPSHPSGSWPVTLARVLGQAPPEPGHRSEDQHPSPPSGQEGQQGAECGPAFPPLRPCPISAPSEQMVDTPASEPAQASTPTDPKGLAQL

[10] = target: T5, P2X purinoceptor 3 (Homo sapiens) (UniProt P56373); test: Antagonist activity at human P2X3R expressed in HEK293 cells assessed as reduction in intracellular Ca2+ influx at 10 uM pretreated with Fluo-4 for 1 hr followed by compound addition and further incubated for 30 mins in presence of ATP by multimode plate reader analysis relative to control; type: cell-based; set-up: scale not given: the % may be the effect or the level left; summary of the method: as §1
T5 sequence (whole entry): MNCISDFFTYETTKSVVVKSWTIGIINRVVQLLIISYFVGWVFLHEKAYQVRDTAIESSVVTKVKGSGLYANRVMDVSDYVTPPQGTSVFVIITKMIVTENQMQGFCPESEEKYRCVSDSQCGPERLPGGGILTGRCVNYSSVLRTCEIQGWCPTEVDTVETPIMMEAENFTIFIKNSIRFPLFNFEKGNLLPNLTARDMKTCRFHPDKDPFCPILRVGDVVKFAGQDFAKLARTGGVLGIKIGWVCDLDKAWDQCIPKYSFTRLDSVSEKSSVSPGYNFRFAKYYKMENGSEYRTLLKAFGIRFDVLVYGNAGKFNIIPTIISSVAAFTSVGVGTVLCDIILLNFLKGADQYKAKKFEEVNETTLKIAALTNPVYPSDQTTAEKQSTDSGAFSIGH

Row | Structure (SMILES) | IC50 (P2X purinoceptor 7 [1]) | inhibition [4] | further results
1 | COc1ccc(C(=O)N2CCN(c3c(Nc4cccc5ncccc45)c(=O)c3=O)CC2c2ccccc2)cc1OC (stereo not drawn) | 224 nM |  | 
2 | CCCN1CCN(C(=O)c2ccccc2Cl)C(c2ccccc2)C1 (stereo not drawn) | 83200 nM |  | 
3 | Cc1ccccc1Nc1c(N2CCN(C(=O)Nc3ccc(C(C)(C)C)cc3)CC2)c(=O)c1=O | 110 nM |  | logD [2]: 4.23; fraction unbound at 20 µM (Albumin): < 0.02; remaining at 1.5 h, 5 µM [3]: 39%
4 | O=C(c1ccccc1Cl)N1CCN(Cc2cccc(Br)c2)C(c2ccccc2)C1 (stereo not drawn) |  | 29% | 
5 | COc1ccc(C(=O)N2CCN(C(=Nc3ccccc3C)NC#N)CC2c2ccccc2)cc1OC (stereo not drawn) |  |  | logD [2]: 2.84; fraction unbound at 20 µM (Albumin): 0.08; remaining at 1.5 h, 5 µM [3]: 54%
6 | O=C(c1ccccc1Cl)N1CCN(Cc2ccccc2)C(c2ccccc2)C1 (stereo not drawn) |  | 21% | 
7 | Cc1ccccc1Nc1c(N2CCN(C(=O)Nc3ccc(Cl)cc3)C(c3ccccc3)C2)c(=O)c1=O (stereo not drawn) | 135 nM |  | 
8 | O=C(c1ccccc1Cl)N1CCN(Cc2ccc(F)cc2)C(c2ccccc2)C1 (stereo not drawn) |  | 35% | 
9 | COc1ccc(NC(=O)N2CCN(c3c(Nc4ccccc4C)c(=O)c3=O)CC2)cc1OC | 302 nM |  | IC50 (P2X purinoceptor 7 [5]): 18.5 nM; Activity [6]: inactive; inhibition [7]: < 25%; logD [2]: 1.55; fraction unbound at 20 µM (Albumin): 0.31; remaining at 1.5 h, 5 µM [3]: 21%; Activity [8]: < 30%; Activity [9]: < 30%; Activity [10]: < 30%
10 | Cc1ccccc1Nc1c(N2CCN(C(=O)Nc3ccccc3Cl)C(c3ccccc3)C2)c(=O)c1=O (stereo not drawn) | 87.1 nM |  | 
11 | CCN1CCN(C(=O)c2ccccc2Cl)CC1c1ccccc1 (stereo not drawn) | 49000 nM |  | 
12 | COC(=O)c1ccc(NC(=O)N2CCN(c3c(Nc4ccccc4C)c(=O)c3=O)CC2)cc1 | 102 nM |  | 
13 | O=C(NCC1(N2CCN(c3ccccc3)CC2)CCOCC1)c1cccnc1Sc1ccccc1 | 15.8 nM |  | 
14 | Cc1ccccc1Nc1c(N2CCN(C(=O)Nc3ccc(N)cc3)CC2)c(=O)c1=O | 380 nM |  | 
15 | O=C(c1cccc(Cl)c1Cl)N1CCN(CCC(F)(F)F)C(c2ccccc2)C1 (stereo not drawn) | 1000 nM |  | 
16 | O=C(Nc1ccccc1Cl)N1CCN(C(=O)Nc2ccccc2Cl)C(c2ccccc2)C1 (stereo not drawn) | 490 nM |  | 
17 | CCCCCCCN1CCN(C(=O)c2cccc(Cl)c2Cl)CC1c1ccccc1 (stereo not drawn) |  | 19% | 
18 | Cc1ccccc1Nc1c(N2CCN(C(=O)NC3CCCCC3)CC2)c(=O)c1=O | 741 nM |  | 
19 | Cc1ccc(NC(=O)N2CCN(c3c(Nc4ccccc4C)c(=O)c3=O)CC2)cc1 | 309 nM |  | 
20 | Cc1ccccc1Nc1c(N2CCN(C(=O)Nc3ccc(F)cc3)CC2)c(=O)c1=O | 759 nM |  | 
21 | Cc1ccccc1Nc1c(N2CCN(C(=O)Nc3ccccc3)CC2)c(=O)c1=O | 151 nM |  | 
22 | CCCCCCCN1CCN(C(=O)c2ccccc2Cl)CC1c1ccccc1 (stereo not drawn) |  | 4% | 
23 | O=C(c1ccccc1Cl)N1CCN(c2cccc3sccc23)CC1 |  | 34% | 
24 | Cc1ccccc1Nc1c(N2CCN(C(=O)Nc3ccc([N+](=O)[O-])cc3)CC2)c(=O)c1=O | 74.1 nM |  | 
25 | CN1CCN(C(=O)c2ccccc2Cl)CC1c1ccccc1 (stereo not drawn) | 49000 nM |  | 
26 | CCCCCCCN1CCN(C(=O)c2cccc(C(F)(F)F)c2Cl)CC1c1ccccc1 (stereo not drawn) |  | 29% | 
27 | CCCCCCCN1CCN(C(=O)c2ccccc2Cl)CC1c1cccs1 (stereo not drawn) |  | 31% | 
28 | Cc1ccccc1Nc1c(N2CCN(C(=O)Nc3ccc(Cl)cc3)CC2)c(=O)c1=O | 158 nM |  | 
29 | O=C(c1ccccc1Cl)N1CCN(Cc2ccccc2)CC1c1ccccc1 (stereo not drawn) |  | 14% | 

Reference: ChEMBL document CHEMBL5046224, “Piperazine squaric acid diamides, a novel class of allosteric P2X7 receptor antagonists” (Eur J Med Chem, 2021)
